Measured values taken from ChEMBL document CHEMBL4725498, “Synthesis and Biological Evaluations of Electrophilic Steroids Inspired by the Taccalonolides” (ACS Med Chem Lett, 2020).
Activity calls are given as the source filed them. The rule behind the calls is not given here.

Assays:
BT-549 = experiment: Cytotoxicity against human BT-549 cells assessed as reduction in cell viability measured after 48 hrs by sulforhodamine B assay; type: functional; details: read-out: LC50 (the source's name)
Procedure, shortened: (§1)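 Breast lines were tested in a 48 h SRB assay: four molecularly diverse triple-negative lines plus nontumorigenic MCF 10A, with MCF 10A tested up to 50 μM. LC50 values came from concentration–response curves. Complete cytotoxicity was taken as the concentration giving full cell kill after 48 h incubation.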

HeLa [1] = experiment: Cytotoxicity against human HeLa cells assessed as reduction in cell viability measured after 48 hrs by sulforhodamine B assay; type: functional; details: read-out: LC50 (the source's name)
Procedure, shortened: (§2)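 HeLa cells exposed to compound for 48 h, then growth measured by sulforhodamine B (SRB) staining. GI50 (50% growth inhibition), TGI (total growth inhibition) and LC50 (50% cytotoxicity) were read from concentration–response data. Values are average ± SEM, n = 3–5.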

MDA-MB-231 = experiment: Cytotoxicity against human MDA-MB-231 cells assessed as reduction in cell viability measured after 48 hrs by sulforhodamine B assay; type: functional; procedure, shortened: as §1
HCC1937 = experiment: Cytotoxicity against human HCC1937 cells assessed as reduction in cell viability measured after 48 hrs by sulforhodamine B assay; type: functional; details: read-out: LC50 (the source's name); procedure, shortened: as §1
HeLa [2] = experiment: Antiproliferative activity against human HeLa cells assessed as growth inhibition measured after 48 hrs by sulforhodamine B assay; type: functional; procedure, shortened: as §2
Sus scrofa = species: Sus scrofa; experiment: Inhibition of porcine brain tubulin polymerization assessed as reduction in rate and extent of tubulin polymerization at 20 uM by turbidimetric assay
Procedure, shortened: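 Purified porcine brain tubulin (20 μM) was incubated with 20 μM compound or DMSO vehicle. Polymerization was monitored turbidimetrically after shift to 37 °C.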

[3] = Selectivity index, ratio of LC50 for human HeLa cells to LC50 for human HCC1937 cells measured after 48 hrs by sulforhodamine B assay; type: functional
MDA-MB-453 = experiment: Cytotoxicity against human MDA-MB-453 cells assessed as reduction in cell viability measured after 48 hrs by sulforhodamine B assay; type: functional; procedure, shortened: as §1
SK-OV-3 [4] = experiment: Antiproliferative activity against human SKOV3 cells assessed as reduction in cell growth at 0.01 to 10 uM incubated for 48 hrs by SRB assay; type: functional, cell-based; details: dose microM 0.01-10, time 48.0 hrs
SK-OV-3 [5] = experiment: Antiproliferative activity against human SKOV3-M6/6 cells assessed as reduction in cell growth at 0.01 to 10 uM incubated for 48 hrs by SRB assay; type: functional, cell-based; details: dose microM 0.01-10, time 48.0 hrs
OVCAR-5 = experiment: Antiproliferative activity against human OVCAR-5 cells assessed as reduction in cell growth at 0.01 to 10 uM incubated for 48 hrs by SRB assay; type: functional, cell-based; details: dose microM 0.01-10, time 48.0 hrs
ES2 = experiment: Antiproliferative activity against human ES-2 cells assessed as reduction in cell growth at 0.01 to 10 uM incubated for 48 hrs by SRB assay; type: functional, cell-based; details: dose microM 0.01-10, time 48.0 hrs

| Structure (SMILES) | CC50 (HeLa [1]) [nM] | GI50 (HeLa [2]) [nM] | TGI (HeLa [2]) [nM] | also measured |
| --- | --- | --- | --- | --- |
| C[C@]12C[C@H]3O[C@H]3C[C@@H]1CC[C@@H]1[C@@H]2CC[C@]2(C)C(=O)C=C[C@@H]12 | 860 | 310 | 510 | CC50 (BT-549): 450 nM; CC50 (MDA-MB-231; read-out: LC50 (the source's name)): 1580 nM; CC50 (HCC1937): 1780 nM; inhibition (Sus scrofa): Active |
| C[C@]12C[C@H]3O[C@H]3C[C@@H]1CC[C@H]1[C@@H]3[C@@H]4O[C@@H]4C(=O)O[C@@]3(C)CC[C@@H]12 | > 50000 | 28200 | > 50000 |  |
| C[C@]12C[C@H]3O[C@H]3C[C@@H]1CC[C@@H]1[C@@H]2CC[C@]2(C)[C@@H]3O[C@@H]3C(=O)[C@@H]12 | > 50000 | 34700 | > 50000 |  |
| C[C@]12C[C@H]3O[C@H]3C[C@@H]1CC[C@@H]1[C@@H]2CC[C@]2(C)C(=O)CC[C@@H]12 | 43400 | 19200 | 29800 |  |
| C[C@]12CC[C@H](O)C[C@@H]1CC[C@H]1[C@@H]3[C@@H]4O[C@@H]4C(=O)[C@@]3(C)CC[C@@H]12 | 2200 | 1300 | 1800 | CC50 (BT-549): 1430 nM; LC50 (concentration killing 50% of cells) (MDA-MB-231): 1400 nM; RatioLC50 [3]: 2; CC50 (HCC1937): 820 nM; LC50 (concentration killing 50% of cells) (MDA-MB-453): 1080 nM |
| C[C@]12C[C@@H]3N[C@@H]3C[C@@H]1CC[C@H]1[C@@H]3[C@@H]4O[C@@H]4C(=O)[C@@]3(C)CC[C@@H]12 | 1420 | 470 | 750 |  |
| CC(C)(C)OC(=O)N1[C@@H]2C[C@@]3(C)[C@@H](CC[C@H]4[C@@H]5[C@@H]6O[C@@H]6C(=O)[C@@]5(C)CC[C@@H]43)C[C@@H]21 | 730 | 640 | 680 |  |
| C[C@]12CC[C@H](O)C[C@@H]1CC[C@@H]1[C@@H]2CC[C@]2(C)C(=O)C=C[C@@H]12 | 1180 | 420 | 770 |  |
| Cc1ccc(S(=O)(=O)N2[C@@H]3C[C@@]4(C)[C@@H](CC[C@H]5[C@@H]6[C@@H]7O[C@@H]7C(=O)[C@@]6(C)CC[C@@H]54)C[C@@H]32)cc1 (stereo partly specified) | 660 | 450 | 540 | CC50 (BT-549): 260 nM; LC50 (concentration killing 50% of cells) (MDA-MB-231): 470 nM; CC50 (HCC1937): 760 nM; LC50 (concentration killing 50% of cells) (MDA-MB-453): 350 nM; inhibition (Sus scrofa): inactive |
| C[C@]12CC=CC[C@@H]1C(=O)C[C@H]1[C@@H]3[C@@H]4O[C@@H]4C(=O)[C@@]3(C)CC[C@@H]12 | 1570 | 820 | 1090 |  |
| CO[C@@H]1CC(=O)[C@@]2(C)CC[C@H]3[C@@H](C[C@H](O)[C@H]4CC=CC[C@@]43C)[C@H]12 | 48100 | 17500 | 30100 |  |
| C[C@]12CCC(=O)C[C@@H]1CC[C@H]1[C@@H]3[C@@H]4O[C@@H]4C(=O)[C@@]3(C)CC[C@@H]12 | 1900 | 1000 | 1400 | CC50 (BT-549): 1340 nM; LC50 (concentration killing 50% of cells) (MDA-MB-231): 1230 nM; RatioLC50 [3]: 2; CC50 (HCC1937): 700 nM; LC50 (concentration killing 50% of cells) (MDA-MB-453): 1010 nM |
| C[C@]12CC=CC[C@@H]1[C@@H](O)C[C@H]1[C@@H]3[C@@H]4O[C@@H]4C(=O)[C@@]3(C)CC[C@@H]12 | 1320 | 710 | 930 |  |
| C[C@]12C[C@H]3O[C@H]3C[C@@H]1[C@@H](O)C[C@H]1[C@@H]3[C@@H]4O[C@@H]4C(=O)[C@@]3(C)CC[C@@H]12 | 3290 | 2010 | 2500 |  |
| C[C@]12CC[C@H]3[C@@H](CC[C@H]4C[C@@H]5O[C@@H]5C[C@@]43C)[C@@H]1[C@H](O)[C@H]1O[C@H]12 | > 50000 | > 50000 | > 50000 |  |
| CO[C@@H]1CC(=O)[C@@]2(C)CC[C@H]3[C@@H](CC(=O)[C@H]4C[C@@H]5O[C@@H]5C[C@@]43C)[C@H]12 | > 50000 | > 50000 | > 50000 |  |
| C[C@]12C[C@H]3O[C@H]3C[C@@H]1C(=O)C[C@@H]1[C@@H]2CC[C@]2(C)C(=O)C=C[C@@H]12 | 2040 | 760 | 1280 | inhibition (Sus scrofa): Active |
| C[C@]12C[C@H]3O[C@H]3C[C@@H]1CC[C@@H]1[C@@H]2CC[C@]2(C)[C@@H]3O[C@@H]3C[C@@H]12 | > 50000 | > 50000 | > 50000 |  |
| C[C@]12C[C@H]3O[C@H]3C[C@@H]1CC[C@@H]1[C@@H]2CC[C@]2(C)C=CC(=O)[C@@H]12 | 18200 | 9200 | 12800 |  |
| C[C@]12CCC(=O)C[C@@H]1CC[C@@H]1[C@@H]2CC[C@]2(C)C(=O)C=C[C@@H]12 | 1270 | 380 | 750 |  |
| CO[C@@H]1CC(=O)[C@@]2(C)CC[C@H]3[C@@H](CC(=O)[C@H]4CC=CC[C@@]43C)[C@H]12 | > 50000 | 19400 | 35500 |  |
| CO[C@@H]1CC(=O)[C@@]2(C)CC[C@H]3[C@@H](C[C@H](O)[C@H]4C[C@@H]5O[C@@H]5C[C@@]43C)[C@H]12 | > 50000 | > 50000 | > 50000 |  |
| C[C@]12CC=CC[C@@H]1C(=O)C[C@@H]1[C@@H]2CC[C@]2(C)C(=O)C=C[C@@H]12 | 1290 | 760 | 980 |  |
| CC(=O)O[C@H]1[C@H]2[C@H]([C@@H]3[C@@H](O)[C@@H]4[C@H]([C@H](C)[C@H]5O[C@]56OC(=O)[C@@](C)(O)[C@]46C)[C@@]3(C)[C@H]1OC(C)=O)[C@@H](O)C(=O)[C@H]1C[C@@H]3O[C@@H]3[C@H](OC(C)=O)[C@]21C |  |  |  | Activity (SK-OV-3 [4]): Active; Activity (SK-OV-3 [5]): Active; Activity (OVCAR-5): Active; Activity (ES2): Active |
| C[C@]12C[C@H]3O[C@H]3C[C@@H]1[C@@H](O)C[C@@H]1[C@@H]2CC[C@]2(C)C(=O)C=C[C@@H]12 | 2370 | 1180 | 1620 | inhibition (Sus scrofa): Active |
| C[C@]12CC=CC[C@@H]1CC[C@H]1[C@@H]3[C@@H]4O[C@@H]4C(=O)[C@@]3(C)CC[C@@H]12 | 1480 | 700 | 1000 |  |
| C[C@]12CC=CC[C@@H]1[C@@H](O)C[C@@H]1[C@@H]2CC[C@]2(C)C(=O)C=C[C@@H]12 | 700 | 277 | 410 |  |
| C[C@]12C[C@H]3O[C@H]3C[C@@H]1C(=O)C[C@H]1[C@@H]3[C@@H]4O[C@@H]4C(=O)[C@@]3(C)CC[C@@H]12 | 3700 | 2060 | 2660 |  |
